Measurements taken from ChEMBL document CHEMBL1126017, “Phenylalkyl isothiocyanate-cysteine conjugates as glutathione S-transferase stimulating agents” (J Med Chem, 1992).

What was measured:
[1] = target: T1, Glutathione S-transferase Mu 1 (Mus musculus) (UniProt P10649); assay: Ratio of glutathione S-transferase activity in tested (cottonseed oil alone + compound) to that of control (cottonseed oil alone); type: functional
T1 sequence (whole entry): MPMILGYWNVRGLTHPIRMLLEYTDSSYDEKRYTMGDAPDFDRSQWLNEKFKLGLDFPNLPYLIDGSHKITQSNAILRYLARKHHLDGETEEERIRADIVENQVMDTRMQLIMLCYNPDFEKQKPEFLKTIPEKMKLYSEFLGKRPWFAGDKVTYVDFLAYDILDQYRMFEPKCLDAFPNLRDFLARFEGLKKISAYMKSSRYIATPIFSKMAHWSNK
Method in brief: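 Ratio of cytosolic GST specific activity (CDNB substrate, 340 nm, 30 °C) in each tissue of gavaged female A/J mice to that of cottonseed oil-only controls (test/control).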

[2] = tested on: glutathione S-transferase (Mus musculus); assay: Induction of increased cytosolic glutathione S-transferase activity in lung of A/J mice treated with 3 doses of 0.04 mM compound (dissolved in 0.3 mL of cottonseed oil) for 2 days
[3] = tested on: glutathione S-transferase (Mus musculus); assay: Induction of increased cytosolic glutathione S-transferase activity in lung of A/J mice treated with 3 doses of 0.10 mM compound (dissolved in 0.3 mL of cottonseed oil) for 2 days
[4] = tested on: glutathione S-transferase (Mus musculus); assay: Induction of increased cytosolic glutathione S-transferase activity in liver of A/J mice treated with 3 doses of 0.10 mM compound (dissolved in 0.3 mL of cottonseed oil) for 2 days
[5] = tested on: glutathione S-transferase (Mus musculus); assay: Induction of increased cytosolic glutathione S-transferase activity in liver of A/J mice treated with 3 doses of 0.04 mM compound (dissolved in 0.3 mL of cottonseed oil) for 2 days
[6] = tested on: glutathione S-transferase (Mus musculus); assay: Induction of increased cytosolic glutathione S-transferase activity in bladder of A/J mice treated with 3 doses of 0.04 mM compound (dissolved in 0.3 mL of cottonseed oil) for 2 days; conditions: Urinary bladder
[7] = tested on: glutathione S-transferase (Mus musculus); assay: Induction of increased cytosolic glutathione S-transferase activity in forestomach of A/J mice treated with 3 doses of 0.04 mM compound (dissolved in 0.3 mL of cottonseed oil) for 2 days; conditions: Stomach
[8] = tested on: glutathione S-transferase (Mus musculus); assay: Induction of increased cytosolic glutathione S-transferase activity in forestomach of A/J mice treated with 3 doses of 0.10 mM compound (dissolved in 0.3 mL of cottonseed oil) for 2 days; conditions: Stomach
[9] = tested on: glutathione S-transferase (Mus musculus); assay: Induction of increased cytosolic glutathione S-transferase activity in large bowel mucosa of A/J mice treated with 3 doses of 0.04 mM compound (dissolved in 0.3 mL of cottonseed oil) for 2 days
[10] = tested on: glutathione S-transferase (Mus musculus); assay: Induction of increased cytosolic glutathione S-transferase activity in large bowel mucosa of A/J mice treated with 3 doses of 0.10 mM compound (dissolved in 0.3 mL of cottonseed oil) for 2 days
[11] = tested on: glutathione S-transferase (Mus musculus); assay: Induction of increased cytosolic glutathione S-transferase activity in small bowel mucosa of A/J mice treated with 3 doses of 0.04 mM compound (dissolved in 0.3 mL of cottonseed oil) for 2 days
[12] = tested on: glutathione S-transferase (Mus musculus); assay: Induction of increased cytosolic glutathione S-transferase activity in small bowel mucosa of A/J mice treated with 3 doses of 0.10 mM compound (dissolved in 0.3 mL of cottonseed oil) for 2 days

Ratio [1]: 1.11 [middle of 11 runs]
Activity (uM min-1 (mg of protein)-1) [2]: 0.31
Activity (uM min-1 (mg of protein)-1) [3]: 0.29
Activity (uM min-1 (mg of protein)-1) [4]: 1.35
Activity (uM min-1 (mg of protein)-1) [5]: 1.2
Activity (uM min-1 (mg of protein)-1) [6]: 6.16
Activity (uM min-1 (mg of protein)-1) [7]: 0.86
Activity (uM min-1 (mg of protein)-1) [8]: 0.92
Activity (uM min-1 (mg of protein)-1) [9]: 0.26
Activity (uM min-1 (mg of protein)-1) [10]: 0.38
Activity (uM min-1 (mg of protein)-1) [11]: 0.49
Activity (uM min-1 (mg of protein)-1) [12]: 0.69
SMILES: NC(CS/C(S)=N/CCCc1ccccc1)C(=O)O (configuration not stated)
